Compound activity as filed in PubChem BioAssay.
CSC inhib: cancer stem cell viability inhibitors, primary screen, luminescence; cancer stem cell-like cells viability; inhibition, % at 7.5 µM; 300,000 tested, 1.1% active; in the data active = inhibition above about 75%; inconclusive = no clear call, values can overlap the other calls; tested in HMLE shEcad cells
T cruzi repl: inhibitors of intracellular T. cruzi growth, primary screen, luminescence, NIH3T3 host cells; 300,000 tested, 1.4% active; AID 1885, 2009; inhibition, % (concentration not given with the values); T. cruzi beta-gal in NIH3T3, 90 h;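 active = mean inhibition across valid replicates above about 55%, limit read from the data; inconclusive = mean below that limit but half or more replicates reach it; inactive = mean below it, under half of replicates reach it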;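 note: signal also drops with host cell toxicity which is not excluded here; higher percent means less beta-gal luminescence so fewer parasites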
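assay system = mouse NIH/3T3 fibroblasts infected with β-gal-expressing T. cruzi Tulahuen C4 | input = 5,000 NIH/3T3 host cells per well | buffer or medium = DMEM plus 2% FBS | timing = 3 h host attachment, then at least 90 h co-culture | measured by = GalScreen luminescence, 60 min | evaluation = luminescence reflecting intracellular parasite burden, expressed as percent inhibition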
Beta apoptosis: inhibitors of cytokine-induced beta cell apoptosis, primary screen, luminescence; INS-1E cytokine-induced death, ATP luminescence, 48 h; percent of positive-control rescue, neutral wells zero; 300,000 tested, 0.8% active; AID 435005, 2010; protection from apoptosis, % (no concentration beside the values);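 active = Every replicate reaches about 75%, or at least half do and their mean reaches it too, limit read from the data; inconclusive = At least half of replicates reach the limit but their mean does not; inactive = Under half of replicates reach the limit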;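 note: higher means more ATP so stronger rescue from cytokine killing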
PREPL inhibitor: PREPL enzyme inhibitors, primary screen, biochemical, fluorescence polarization; inhibition, % at 5.96 µM; 320,000 tested, 0.68% active; AID 2751, 2010; Prolyl endopeptidase-like (Homo sapiens), Q4J6C6; recombinant PREPL, fluorescence polarization activity-based probe; in the data active = inhibition above about 43%
Target sequence (Q4J6C6 whole entry, looked up): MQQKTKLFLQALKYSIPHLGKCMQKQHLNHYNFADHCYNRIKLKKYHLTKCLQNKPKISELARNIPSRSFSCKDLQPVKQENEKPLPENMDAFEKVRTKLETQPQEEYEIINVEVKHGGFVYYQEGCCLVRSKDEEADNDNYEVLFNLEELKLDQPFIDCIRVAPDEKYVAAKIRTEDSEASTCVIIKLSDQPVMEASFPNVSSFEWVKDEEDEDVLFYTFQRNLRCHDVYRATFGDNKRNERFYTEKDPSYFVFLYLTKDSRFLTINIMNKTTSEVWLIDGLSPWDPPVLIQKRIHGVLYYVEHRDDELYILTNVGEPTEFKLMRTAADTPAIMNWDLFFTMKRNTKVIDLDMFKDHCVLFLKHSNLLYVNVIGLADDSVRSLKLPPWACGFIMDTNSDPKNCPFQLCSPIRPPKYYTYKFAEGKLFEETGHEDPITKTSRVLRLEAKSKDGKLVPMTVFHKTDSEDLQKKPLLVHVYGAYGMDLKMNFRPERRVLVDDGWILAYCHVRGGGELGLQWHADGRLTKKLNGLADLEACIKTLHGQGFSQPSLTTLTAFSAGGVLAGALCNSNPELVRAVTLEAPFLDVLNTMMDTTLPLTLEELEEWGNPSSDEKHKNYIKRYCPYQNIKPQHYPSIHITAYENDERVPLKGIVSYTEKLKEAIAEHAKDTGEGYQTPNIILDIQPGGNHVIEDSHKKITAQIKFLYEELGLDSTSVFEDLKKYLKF
CHOP inh: inhibitors of CHOP promoter induction, primary screen, cell-based, unfolded protein response, luciferase reporter. CHO-K1 CHOP-promoter luciferase, tunicamycin-induced, 15-18 h. inhibition, % at 10 µM. AID 2732, 2010. 220,000 tested, 3.8% active;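 active = compounds that reduced the stress-induced luciferase reporter signal by more than about 70% of percent inhibition, limit read from the data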
NR3A LBD binder: binders of NR3A ligand-binding domain, primary screen, biophysical, differential scanning fluorimetry, uHTS; NR3A LBD differential scanning fluorimetry, Tm shift; 0% = protein alone, 100% = glycine-bound protein; Glutamate receptor ionotropic, NMDA 3A (GRIN3A) ligand-binding domain; Tm shift relative to glycine control, % at 25 µM; 340,000 tested, 2.5% active; AID 1259313, 2017;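 active = melting temperature shift of at least 10% of the positive control shift, at one fixed dose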
Hits are given with their value; 0 = inactive; ? = inconclusive; - = no result given. An excerpt weighted towards active compounds, which were near 6.7% of everything screened.

SMILES	CSC inhib	T cruzi repl	Beta apoptosis	PREPL inhibitor	CHOP inh	NR3A LBD binder
Cc1c([N+](=O)[O-])c(C(=O)Nc2ccc3c(c2)OCCO3)nn1C	0	0	0	0	0	10
CC1(C)C(=O)C=CC(=O)C(C)(C)C(=O)C=CC(=O)C(C)(C)C2=CC=C(O2)C(C)(C)C(=O)C=CC1=O	-	-	-	-	-	0
Cc1ccc(/C=N\NC(=O)COc2ccc(C)cc2[N+](=O)[O-])cc1	0	0	0	0	0	0
CCOC(=O)c1c(NC(C)=O)sc2c(O)cccc12	0	0	0	0	0	0
CCc1ccc(CN2CCC(C(=O)Nc3ccc(Oc4ccccc4)nc3)CC2)o1	0	0	0	0	-	0
CCC(=O)NC(=S)Nc1ccc(NC(=S)NC(=O)c2ccc(C)cc2)cc1	0	0	0	0	0	0
COc1ccc(Oc2nc(-c3ccccn3)nc3ccccc23)cc1	-	0	-	0	0	0
Cc1cc(C)c(NC(=O)CN2C(=O)NC3(CCCCC3)C2=O)c(Cl)c1	0	0	0	0	71	0
Cc1nc2cc(-c3ccccc3)sc2c(=O)n1N	0	0	?	0	74	0
Cc1ccc(C)c(N=Nc2nc3ccccc3n2C)c1	0	0	0	0	0	0
O=C(O)COc1ccc(/C=N/NC(=O)c2cn(-c3ccccc3)nc2-c2ccccc2)cc1	0	0	0	0	-	0
O=C(NCc1cccs1)c1cccc(Nc2nc3ccc(Br)cc3[nH]2)c1	0	0	0	0	0	11
Cc1c(C(=O)NCC2COc3ccccc3O2)oc2ccc(S(=O)(=O)N(C)C3CCCCC3)cc12 (centres undefined)	0	75	0	0	0	0
NNc1ncnc2scc(-c3ccc(Cl)cc3)c12	0	0	94	0	0	0
O=C(Nc1ccccc1N1CCN(C(=O)c2ccccc2)CC1)c1cc(Br)ccc1Cl	0	0	0	0	0	0
CCOc1ccc(S(=O)(=O)NCc2ccncc2)cc1	0	0	116	0	78	0
O=C(c1ccc2c3n(nc2c1)-c1ccccc1CO3)N1CCOCC1	98	0	-	0	0	0
CC(OC(=O)c1cccc(S(=O)(=O)Nc2cccc(C(F)(F)F)c2)c1)C(=O)Nc1ccc2c(c1)OCCO2 (centres undefined)	0	0	0	0	0	26
CN(/N=C/c1ccc(Br)o1)C1=NS(=O)(=O)c2ccccc21	0	0	-	0	0	16.2
Nc1cc(Cl)nc(N/N=C/c2ccc([N+](=O)[O-])cc2)n1	0	0	0	0	0	21
Cc1ccc(S(=O)(=O)N2CCCCC2)cc1NC(=O)Nc1ccc(Cl)cc1Cl	0	54.9	0	0	0	13.6
O=C(CSc1nc2ccccc2o1)Nc1ccc(N2CCOCC2)cc1	0	0	0	44	0	0
COc1ccc(C(=O)COC(=O)c2sc(C)nc2C)cc1F	0	-	0	0	-	0
C=C(C)C1CC=C(C)/C(=N/NC(=O)COc2ccccc2Cl)C1 (centres undefined)	0	0	0	0	0	0
CCN1C(=O)[C@H]2[C@H]3CN=C(SCc4ccc(C)cc4)N3[C@@](Cc3ccccc3)(C(=O)OC)[C@H]2C1=O	-	-	-	-	-	0
SMILES	CSC inhib	T cruzi repl	Beta apoptosis	PREPL inhibitor	CHOP inh	NR3A LBD binder
Cc1ccc(C)c(N2CCN(S(=O)(=O)c3ccc4c(c3)NC(=O)CO4)CC2)c1	-	0	-	0	-	11
CSc1nc2ccc(NC(=O)c3ccccn3)cc2s1	0	0	0	0	-	0
O=C(Nc1ccc(NC(=O)c2cccs2)cc1)c1cccs1	0	0	0	0	-	22
CCCCOc1ccc(/C=C/C(=O)OCC(=O)NC2CCS(=O)(=O)C2)cc1OCC (centres undefined)	0	0	0	0	-	0
CCOC(=O)C1CCN(c2ncnc3c2cnn3-c2ccc(Cl)cc2)CC1	0	0	0	0	0	0
CCCn1c(SCC(=O)NCC)nc2sc3c(c2c1=O)CCC3	0	0	0	0	-	0
